Rows were chosen to be rich in hits. Some 2.3% of all compounds tested hit in one or more screens of this group.
SUMO1 PPI mod = modulators of human SUMO1-mediated protein-protein interactions. SUMO1 binding to a labelled peptide, TR-FRET, 1 h. inhibition, % at 20 µM. 0.33% of 360,000 active; in the data active = inhibition above about 37%
Target sequence (P63165 whole entry, looked up): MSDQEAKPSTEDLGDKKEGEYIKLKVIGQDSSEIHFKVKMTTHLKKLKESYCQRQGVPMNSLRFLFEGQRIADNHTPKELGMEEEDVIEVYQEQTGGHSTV
Scp-1 inhibitor = Scp-1 (human) phosphatase inhibition. Q9GZU7. Recombinant Scp1, phosphopeptide, malachite green phosphate absorbance. inhibition, % at 20 µM. 0.88% of 340,000 active;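 active = inhibition above about 50% at 20 µM, limit read from the data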
Target sequence (Q9GZU7 76-261 limits assumed): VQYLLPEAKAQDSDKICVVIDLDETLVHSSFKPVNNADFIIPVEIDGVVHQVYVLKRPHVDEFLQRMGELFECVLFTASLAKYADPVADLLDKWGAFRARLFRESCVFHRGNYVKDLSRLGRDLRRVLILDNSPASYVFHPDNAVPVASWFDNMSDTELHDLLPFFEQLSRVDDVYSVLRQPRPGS
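Test system: SCP-1 catalytic domain; Buffer or medium: Acidic Tris acetate buffer with magnesium and detergent; Also added: Phosphorylated 17-residue peptide substrate; Compound: single 20 µM dose, 1% DMSO; Schedule: enzyme reaction 45 min at room temperature, colour 5 min, stabilisation 30 min; Signal: Phosphate-binding colour reagent, absorbance read at 630 nm.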
LMPTP inh = blocks human LMPTP phosphatase; P24666; recombinant LMPTP-A, OMFP fluorogenic substrate, fluorescence intensity; inhibition, % at 20 µM; 0.22% of 360,000 active;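 active = compounds that cut the enzyme signal by at least half of the control window in the single-dose screen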
Target sequence (P24666 whole entry, looked up): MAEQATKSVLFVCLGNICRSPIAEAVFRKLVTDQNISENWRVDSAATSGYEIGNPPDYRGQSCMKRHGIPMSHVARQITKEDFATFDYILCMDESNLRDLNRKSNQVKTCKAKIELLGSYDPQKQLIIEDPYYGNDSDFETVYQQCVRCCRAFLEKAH
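Test system: LMPTP-A phosphatase enzyme. Amount: LMPTP-A at 0.625 nM final in the reaction. Reagent: OMFP substrate, 400 µM final. Times: 50 min at room temperature. Signal: endpoint fluorescence intensity from OMFP dephosphorylation. Read-out basis: % inhibition. Benchmarks: no-enzyme and uninhibited controls.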
STEP block = STEP (human) phosphatase inhibition | P54829 | recombinant STEP, OMFP fluorogenic substrate, fluorescence | inhibition, % at 20 µM | 0.25% of 360,000 active | AID 588621;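 active = inhibition at 20 µM, scaled per plate between control wells, above about 37%, limit read from the data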
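Assay system: isolated STEP enzyme. Buffer or medium: pH 6.0 Bis-Tris with DTT and Tween 20. Also added: fluorogenic phosphatase substrate OMFP at 25 µM final. Dosing: 20 µM, 1% DMSO. Timing: 20 min reaction, room temperature, in the dark. Measured by: fluorescence intensity, excitation 480 nm, emission 540 nm. Evaluation: normalized % inhibition.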
Rpn11 block = Rpn11 (human) deubiquitinase inhibition; human 26S proteasome, Ub4-pepOG fluorescence polarization; 20S core pre-blocked with epoxomicin; AID 588493; inhibition, % at 20 µM; 0.59% of 360,000 active; O00487;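 active = inhibition at 20 µM, scaled to each plate's controls, above about 33%, limit read from the data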
DNMT1 inh = blocks human DNA methyltransferase DNMT1; 0.83% of 360,000 active; AID 588458; DNMT1 molecular beacon, Hinp1I cleavage, fluorescence; P26358; inhibition (reported as % activation of signal), % at 10 µM; in the data active = inhibition above about 50%
Scp-1 conf = confirmation of human Scp-1 phosphatase inhibitors; shares compounds with Scp-1 inhibitor; 61% of 2,500 active; inhibition, % at 20 µM; recombinant SCP-1 catalytic domain, phosphate release, malachite green absorbance; AID 540281
MG interference = colorimetric interference in Scp-1 counter-screen | shares compounds with Scp-1 inhibitor | apparent inhibition (interference), % at 20 µM | 2,500 tested, under 10 active | Colorimetric interference counterscreen, malachite green absorbance 630 nm | AID 540313;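 note: compounds added after enzyme reaction finished so only phosphate colour detection is probed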
Scp1 DSF = binds human Scp-1, shifting its melting temperature; shares compounds with Scp-1 inhibitor; Recombinant SCP1, Sypro Orange thermal shift Tm; thermal shift relative to vanadate control, % at 40 µM; 25% of 1,500 active; AID 540329;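 active = substances whose mean melting-temperature shift, as a percentage of the reference inhibitor's shift, reaches about 5.3%, limit read from the data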
Each line names hits and unclear results; the compound was inactive in the other large screens (follow-up assays come after a bar, where shown).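 Rule for the calls, unless noted: active = inhibition of at least 30% at 20 µM; inactive = the rest.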

CC(/C=C/c1ccco1)=N\NC(=O)c1cc(Cl)ccc1O	Scp-1 inhibitor 54 | Scp-1 conf 68 | MG interference inactive | Scp1 DSF 16
O=C(Nc1ccccc1N1CCCCC1)c1ccc(-c2cccc(Cl)c2)o1	none
CC(=O)OCC1=C(C(=O)OC(C)(C)C)N2C(=O)[C@@H](NC(=O)Cc3ccccc3)[C@H]2SC1	Scp-1 inhibitor 91 | Scp-1 conf 70 | MG interference inactive | Scp1 DSF 8.8
CCC1(c2ccccc2)NC(=O)N(CC(=O)NCc2ccc(C)cc2)C1=O (stereo unspecified)	none
O=C(O)C1Cc2ccccc2CN1C(=O)COc1ccc(Br)cc1 (stereo unspecified)	Scp-1 inhibitor 53 | Scp-1 conf 55 | MG interference inactive | Scp1 DSF inactive
C=CCn1c(=NC(=O)C2CC2)sc2cc(NC(C)=O)ccc21	none
Cc1nnc2ccc(-c3ccc(NC(=O)c4ccco4)cc3)nn12	SUMO1 PPI mod 52, Scp-1 inhibitor 89 | Scp-1 conf inactive | MG interference inactive
c1cnc2ccc3c(c2c1)COCO3	none
CCCOCC(O)CC(Cc1ccccc1)C(=O)NN (stereo unspecified)	none
O=C(COC(=O)/C=C/c1ccco1)NCCN1C(=O)CSC1=O	Scp-1 inhibitor 65 | Scp-1 conf inactive | MG interference inactive
COc1cc([N+](=O)[O-])cc(/C=N/NC(=O)c2ccc(C)nc2)c1O	none
O=C(Nc1ccccc1O)c1ccc2c(c1)C(=O)N(Cc1ccco1)C2=O	Scp-1 inhibitor 68 | Scp-1 conf 59 | MG interference inactive | Scp1 DSF inactive
COc1ccc(C(=O)O/N=C2\C(=O)N(C)c3ccccc32)cc1	Scp-1 inhibitor 52 | Scp-1 conf inactive | MG interference inactive
O=C(Nc1cccc2ncccc12)c1ccccc1Cl	Scp-1 inhibitor 98 | Scp-1 conf inactive | MG interference inactive
CC1(C(O)(C#CC[N+]2(C)CCCCC2)c2ccccc2)CCCC1 (stereo unspecified)	Scp-1 inhibitor 98.5 | Scp-1 conf 94.5 | MG interference inactive | Scp1 DSF inactive
CSc1ccccc1NC(=O)CN(C)CC(=O)c1[nH]c(C)c(C(C)=O)c1C	Scp-1 inhibitor 101 | Scp-1 conf inactive | MG interference inactive
CC(=O)Nc1ccc(NC(=O)CSc2nnc(-c3ccco3)o2)cc1	none
Cc1ccccc1N1CCN(C2CCCN(C(=O)c3ccsc3)C2)CC1 (stereo unspecified)	none
FC(F)(F)c1nc(SCc2ccccc2)n[nH]1	none
CCOc1ccccc1-c1nc2c(s1)CCc1onc(-c3ccc(OC)cc3)c1-2	Scp-1 inhibitor 80.8 | Scp-1 conf inactive | MG interference inactive
CCOCCCNC(=O)c1ccc2c(c1)ncn2-c1cccc(C)c1	none
S=C(NCCN1CCOCC1)NC1CCCCC1	none
Cc1nn(Cc2c(F)c(F)c(F)c(F)c2F)c(C)c1NC(=O)c1nn(C)c(C)c1Br	none
CO[C@@]1(NC(=O)Cc2cccs2)C(=O)N2C(C(=O)O)=C(COC(N)=O)CS[C@@H]21	Scp-1 inhibitor 51.7 | Scp-1 conf 40.9 | MG interference inactive | Scp1 DSF inactive
Cc1nnc(NC(=O)CCSCCC(=O)Nc2nnc(C)s2)s1	Scp-1 inhibitor 82 | Scp-1 conf 74 | MG interference inactive | Scp1 DSF inactive
C[C@H](CO)N1C[C@H](C)[C@@H](CN(C)C(=O)NC2CCCCC2)Oc2ccc(NS(=O)(=O)c3cccs3)cc2C1=O	Scp-1 inhibitor 56 | Scp-1 conf inactive | MG interference inactive
O=C(Nc1c[nH]c(=O)[nH]c1=O)c1cc([N+](=O)[O-])cc([N+](=O)[O-])c1	none
COC(=O)c1ccc(Cn2cc(C(F)(F)F)cc([N+](=O)[O-])c2=O)cc1	none
CC(C)(C)NC(=O)NC(=O)COC(=O)CNS(=O)(=O)/C=C/c1ccccc1	none
Cc1cc(C)c2c(N)c(C(=O)c3ccc(Cl)c(Cl)c3)sc2n1	Scp-1 inhibitor 80, LMPTP inh 62 | Scp-1 conf inactive | MG interference inactive
COc1ccc(CCNC(=O)Nc2nc(CN)cs2)cc1OC	none (no result: Scp-1 inhibitor)
NC(=O)CCC(NS(=O)(=O)c1ccc(Cl)cc1)C(=O)NCc1ccc(Cl)cc1 (stereo unspecified)	none | Scp-1 conf inactive | MG interference inactive
COC(=O)c1[nH]c2cc(C)ccc2c1NC(=O)CN1CCN(c2ccccc2OC)CC1	none
c1cc(CNCCCN2CCOCC2)ccn1	none
CC/C(=N\Nc1ccc([N+](=O)[O-])cc1)c1ccccc1	none (not shown: Rpn11 block)
Nc1ccn([C@@H]2O[C@H](CNCc3ccc(Oc4cc(-n5cccn5)ncn4)cc3)[C@@H](O)[C@H]2O)c(=O)n1	none (no result: Scp-1 inhibitor)
CC(=O)Nc1ccc(-c2nnc(SCC(=O)n3c4c(c5ccccc53)CCCC4)n2C)cc1	Scp-1 inhibitor 84 | Scp-1 conf inactive | MG interference inactive
COc1ccc(CCC(=O)O)c(O)c1	Scp-1 inhibitor 53 | Scp-1 conf 46 | MG interference inactive | Scp1 DSF inactive
COc1ccc(C(=O)OCC[N+]2(C)CCOCC2)cc1	Scp-1 inhibitor 57 | Scp-1 conf inactive | MG interference inactive
CCN(CC)C(=O)COc1ccc2oc(-c3ccco3)cc(=O)c2c1	Scp-1 inhibitor 74 | Scp-1 conf 49 | MG interference inactive | Scp1 DSF inactive
Cc1ccc(OCC(=O)N/N=C\c2ccc(O)c([N+](=O)[O-])c2)c([N+](=O)[O-])c1	Scp-1 inhibitor 66.6 | Scp-1 conf 41.8 | MG interference inactive | Scp1 DSF 9.8
Cc1nc(NC(=O)COC(=O)/C=C/c2ccco2)c(Cl)cc1Cl	none
COc1ccc(C(=S)N2CCCCCC2)cc1	none

Assay outcomes (PubChem BioAssay)
